This is a sample that favours compounds with a hit; in the whole collection about 3.7% have one here.
ROMK mod – ROMK potassium channel modulators, primary screen, cell-based, thallium flux, MLSMR library; Tet-inducible ROMK, thallium flux fluorescence; actives lie on both sides; B-score at 10 µM; actives 2% (n = 130,000); AID 1918, 2009;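 active = signal ratio slope over the read window, or its plate-corrected B-score, at least 3 SD from the plate mean, either direction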;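 also: B-score of the F/F0 ratio slope over 7 to 12 s after thallium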
PKD1 kinase inh – inhibitors of human PKD1 kinase, biochemical, fluorescence polarization. AID 797, 2007. PKD1 kinase fluorescence polarization assay. inhibition, % (test concentration not listed). Serine/threonine-protein kinase D1 (Homo sapiens), Q15139. actives 0.056% (n = 200,000); in the data active = inhibition above about 50%
Target sequence (Q15139 whole entry, looked up): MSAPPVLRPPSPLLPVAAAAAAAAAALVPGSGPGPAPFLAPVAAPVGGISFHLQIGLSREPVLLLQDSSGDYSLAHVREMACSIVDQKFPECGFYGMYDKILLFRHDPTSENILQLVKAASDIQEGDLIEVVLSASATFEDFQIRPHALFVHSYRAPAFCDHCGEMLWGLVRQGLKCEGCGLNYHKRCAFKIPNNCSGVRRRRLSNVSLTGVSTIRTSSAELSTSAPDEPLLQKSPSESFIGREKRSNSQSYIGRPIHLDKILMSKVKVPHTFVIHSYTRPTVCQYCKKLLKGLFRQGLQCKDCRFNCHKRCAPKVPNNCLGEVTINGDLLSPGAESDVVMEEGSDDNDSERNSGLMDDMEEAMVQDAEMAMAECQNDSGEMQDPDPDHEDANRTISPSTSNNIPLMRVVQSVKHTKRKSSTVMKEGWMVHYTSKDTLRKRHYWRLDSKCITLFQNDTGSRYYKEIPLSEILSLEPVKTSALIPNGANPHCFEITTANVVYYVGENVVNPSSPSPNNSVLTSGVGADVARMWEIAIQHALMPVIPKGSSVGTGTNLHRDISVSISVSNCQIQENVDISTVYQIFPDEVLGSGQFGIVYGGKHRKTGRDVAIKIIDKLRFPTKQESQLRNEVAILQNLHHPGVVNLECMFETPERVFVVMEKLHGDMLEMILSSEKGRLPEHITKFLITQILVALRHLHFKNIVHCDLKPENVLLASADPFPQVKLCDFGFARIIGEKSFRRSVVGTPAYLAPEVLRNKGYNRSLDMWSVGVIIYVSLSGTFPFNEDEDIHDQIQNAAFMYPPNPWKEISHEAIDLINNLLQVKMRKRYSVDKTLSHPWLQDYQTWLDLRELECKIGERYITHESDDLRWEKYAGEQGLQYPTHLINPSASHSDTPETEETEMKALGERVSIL
MDM2 E3 inh – MDM2-luciferase reporter signal enhancers, primary screen, MDM2 E3 ligase inhibitor project, cell-based, luminescence, 1536-well; E3 ubiquitin-protein ligase Mdm2 (Homo sapiens), Q00987; cell-based MDM2 ubiquitination luciferase reporter, 2 h; 0 = plate control, 100 = twice control, blank-subtracted; signal enhancement, % at 5 µM; actives 0.11% (n = 210,000); AID 1230, 2008;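 active = signal enhancement of 30% or more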;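 also: luminescence tracks abundance of the self-degrading MDM2-luciferase fusion protein; higher signal means inhibition of MDM2 E3 ligase activity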
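Test system: mammalian cells stably expressing self-ubiquitinating, self-degrading MDM2 E3–luciferase fusion; Amount: 2000 cells in each well; Medium: DMEM; Schedule: 4 h settle plus 2 h compound, 37 °C; Technique: SteadyLite luciferase luminescence after 15 min room-temperature reagent incubation; Benchmarks: plate control and blank wells.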
Cl transport mod – KCC2 cotransporter modulators, thallium flux, primary screen, cell-based, HEK293 KCC2, FluoZin-2 fluorescence, MLSMR | AID 1456, 2008 | actives 2.2% (n = 190,000) | KCC2 cells, thallium flux FluoZin-2 fluorescence | Solute carrier family 12 member 5 (Homo sapiens), Q9H2X9 | B-score of Tl+ flux slope (higher = more flux/activation; lower = inhibition) at 10 µM;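 active = thallium flux slope and its plate-corrected score both differing from the plate sample mean at a set confidence after two filtering rounds, in either direction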;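 also: slope of fluorescence scaled to starting intensity during 10 to 20 s after thallium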
Arbovirus inh – antivirals against arbovirus infection, primary screen, cell-based, full library, 10K replicate subset | actives 0.37% (n = 200,000) | inhibition, % at 10 µM | arbovirus infection cell-based antiviral screen; in the data active = inhibition above about 30%
Calpain2 inh – inhibitors of pig calpain II, primary screen, biochemical, fluorogenic peptide substrate, 1536-well; purified calpain II, 30 min; inhibition, % at 16 µM; actives 0.37% (n = 220,000); AID 1236, 2008;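 active = inhibition above about 50%, limit read from the data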
KCC2 secondary – KCC2 modulators in sodium-free buffer, confirmation, cell-based, HEK293 KCC2, thallium flux, secondary assay. actives 15% (n = 3,700). AID 1713, 2009. FluoZin2 fluorescence; active compounds read high. shares compounds with Cl transport mod. normalised thallium flux (F/F0 slope) at 10 µM;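 active = thallium flux slope above the same plate's solvent-only control mean plus 3 SD; inconclusive = the two replicate wells disagree; inactive = no significant difference from solvent-only control wells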
KCC2 bumet counter – thallium flux persisting under bumetanide in KCC2 cells, confirmation, counter-screen for KCC2 modulator project, cell-based, HEK293 KCC2, FluoZin2, secondary assay 3 | shares compounds with Cl transport mod | HEK293-KCC2 + bumetanide/ouabain; active compounds read high | normalized thallium flux at 10 µM | actives 49% (n = 3,700);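 active = thallium entry rate above the same plate's blocked-transporter control wells by more than 3 SD; inconclusive = the two repeat wells disagree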;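 also: raw slope of fluorescence over initial fluorescence between 10 and 20 s after thallium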
KCC2 secondary2 – KCC2 modulators without ouabain present, confirmation, cell-based, HEK293 KCC2, thallium flux, FluoZin2, secondary assay 2. shares compounds with Cl transport mod. actives 23% (n = 3,700). normalized thallium flux at 10 µM. thallium flux FluoZin2 fluorescence; actives lie on both sides; F/F0 rise rate, 10–20 s post-thallium;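 active = thallium flux slope more than 3 SD above or below the plate's solvent-only control mean, mostly below; inconclusive = the two repeat wells disagreed; inactive = no significant shift from solvent-only controls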
HEK counter1 – thallium flux modulation in parental HEK cells, confirmation, counter-screen for KCC2 modulator project, cell-based, counterscreen 1; AID 1716, 2009; thallium flux rate (normalised fluorescence) at 10 µM; actives 46% (n = 3,700); HEK293 parental cells, thallium flux FluoZin2, ouabain; baseline-ratio fluorescence slope, 10–20 s after thallium; shares compounds with Cl transport mod;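 active = thallium flux rate significantly above the same plate's solvent-only control wells, beyond their mean plus 3 SD; inconclusive = the two replicate wells gave conflicting results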
KCC2 retest ouab – KCC2 inhibitors and activators, ouabain retest, confirmation, HEK-KCC2 cells; shares compounds with Cl transport mod; AID 1717, 2009; raw Tl+ flux slope (below DMSO = inhibition, above = activation) at 10 µM; HEK293-KCC2, thallium flux FluoZin2 fluorescence; bidirectional: low = inhibitor, high = activator; actives 48% (n = 3,700);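 active = thallium flux slope beyond 3 SD from same-plate DMSO control mean in most replicates, usually higher, sometimes lower; inconclusive = repeat tests gave conflicting results; inactive = no significant difference from controls in most replicates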;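 also: slope of initial-normalized fluorescence between seconds 10 and 20 after thallium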
HEK counter2 – native HEK Tl+ uptake effects, second counter-screen – HEK cells, counterscreen 2, counter-screen for KCC2 modulator project, confirmation. shares compounds with Cl transport mod. HEK293 parental, thallium flux FluoZin-2 fluorescence slope. thallium flux slope at 10 µM. actives 33% (n = 3,700);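 active = thallium flux slope above the same plate's solvent-control mean plus 3 SD in both duplicate wells; inconclusive = duplicate wells that disagreed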;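 also: run without ouabain in cells lacking the KCC2 cotransporter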
ROMK retest – ROMK channel modulator hit retest, confirmation, cell-based, thallium flux, duplicate, resupplied hits; shares compounds with ROMK mod; fluorescence ratio; active compounds read low; normalized thallium flux (F/F0 slope) at 10 µM; actives 54% (n = 3,000); AID 1917, 2009;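 active = Flux at 10 µM at least 3 SD below or above vehicle control mean in one or both replicates; inconclusive = no clear call, values can overlap the other calls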
Numbers stand for hits; . = inactive; ? = inconclusive; / = no result given.

SMILES | ROMK mod | PKD1 kinase inh | MDM2 E3 inh | Cl transport mod | Arbovirus inh | Calpain2 inh | KCC2 secondary | KCC2 bumet counter | KCC2 secondary2 | HEK counter1 | KCC2 retest ouab | HEK counter2 | ROMK retest
C=CCC1(NCc2ccco2)CCN(CC)CC1 | . | . | . | . | . | . | / | / | / | / | / | / | /
Cc1ccc(-c2[nH]c(=S)[nH]c(=O)c2C#N)cc1 | . | . | / | . | . | . | / | / | / | / | / | / | /
O=C(CCn1c2c(c3ccccc31)CCCC2)NNC(=O)c1ccc([N+](=O)[O-])cc1 | / | . | . | . | . | . | / | / | / | / | / | / | 0.0476
O=C1NC[C@@H](Cc2cccc3ccccc23)N(CC2CCCCC2)C1=O | / | / | . | -2.99 | / | . | . | . | 0.0244 | . | . | . | /
CCCSc1nc2sc3c(c2c(=O)[nH]1)CCN(Cc1ccccc1)C3 | -5.4 | . | . | . | . | . | / | / | / | / | / | / | 0.03
O=C1c2ccccc2C(Nc2ccc(S(=O)(=O)N3CCCCCC3)cc2)N1Cc1ccco1 (stereo unspecified) | / | . | . | -5.47 | . | . | . | . | . | . | 0.0162 | . | /
COc1cc(C(=O)Nc2ccc3c(c2)CCN3C(C)=O)cc(OC)c1OC | 4.46 | . | . | . | . | . | / | / | / | / | / | / | .
CC(=O)c1c(C)nn(C(C)CC(=O)O)c1C (stereo unspecified) | / | . | . | . | . | . | / | / | / | / | / | / | .
Cc1cccnc1Nc1nc(-c2ccc(O)cc2)cs1 | . | . | . | / | . | . | . | . | . | . | . | ? | /
C=CCN(c1ccccc1)S(=O)(=O)c1ccc(Cl)c(C(=O)OCC(=O)c2[nH]c(C)c(C(C)=O)c2C)c1 | / | . | . | . | . | . | / | / | / | / | / | / | /
COc1ccc(N2CCN(C(=O)c3ccc(N(C)S(=O)(=O)c4ccc(OC)cc4)cc3)CC2)cc1 | -14 | . | . | . | . | . | / | / | / | / | / | / | ?
Oc1ccccc1-c1nc(NCCN2CCOCC2)c2ccccc2n1 | -3.7 | . | . | / | . | . | / | / | / | / | / | / | .
Cc1ccc(S(=O)(=O)Oc2ccccc2/C=C2\SC(=O)NC2=O)cc1 | . | . | . | -6.01 | . | . | ? | . | 0.0238 | 0.00658 | 0.0147 | . | /
COCCNC(=O)CSc1ncnc2sc(-c3ccccc3)cc12 | . | . | . | 7.48 | . | . | . | 0.0206 | . | 0.014 | 0.0218 | 0.0165 | /
FC(F)(F)c1cccc(N2CCN(C(=S)NC3CCCCC3)CC2)c1 | . | . | . | . | . | . | / | / | / | / | / | / | /
S=c1nc(-c2ccccc2)c(-c2ccccc2)n[nH]1 | / | / | . | 6 | / | . | . | 0.014 | . | 0.016 | ? | 0.02 | /
O=c1c2ccccc2nc(-c2ccc(Cl)cc2Cl)n1O | . | . | . | 5.72 | . | . | 0.0121 | 0.0198 | . | 0.0116 | 0.0291 | . | /
O=C(C1CCCCC1)N1CCCC(c2nc3c(nnn3Cc3ccccc3)c(=O)[nH]2)C1 (stereo unspecified) | . | . | . | / | . | . | . | ? | 0.026 | 0.0061 | 0.016 | ? | /
Cc1cccc(NC(=S)NNC(=O)c2cccc([N+](=O)[O-])c2)c1 | . | / | . | . | / | . | / | / | / | / | / | / | /
CCCCCc1cc(=O)oc2c(C(CCN3CCCC3)c3ccc(N(C)C)cc3)c(OC)cc(OC)c12 (stereo unspecified) | / | / | . | . | / | . | / | / | / | / | / | / | ?
Cc1ccc(C(=O)Nn2c(O)c(C=C3N=c4ccccc4=N3)sc2=S)cc1 | / | . | . | / | . | . | / | / | / | / | / | / | /
Cc1onc(-c2ccccc2Cl)c1C(=O)Nc1nnc(-c2cccc([N+](=O)[O-])c2)s1 | / | . | . | / | . | . | / | / | / | / | / | / | 0.0611
O=C(CN1C(=O)CCS(=O)(=O)c2ccccc21)Nc1cccc(Cl)c1 | / | . | . | . | . | . | / | / | / | / | / | / | /
O=C(NC(=S)Nc1ccc(N2CCOCC2)c(Cl)c1)c1cccs1 | / | . | . | / | . | . | 0.0248 | 0.0582 | ? | 0.0166 | 0.0277 | 0.0168 | /
Cc1ccc(SC(C)C(=O)Nc2c(C)n(C)n(-c3ccccc3)c2=O)cc1 (stereo unspecified) | . | . | . | . | . | . | / | / | / | / | / | / | /
SMILES | ROMK mod | PKD1 kinase inh | MDM2 E3 inh | Cl transport mod | Arbovirus inh | Calpain2 inh | KCC2 secondary | KCC2 bumet counter | KCC2 secondary2 | HEK counter1 | KCC2 retest ouab | HEK counter2 | ROMK retest
Cc1ccc(C(=O)Oc2ccc3c(c2)ncn3C)cc1 | . | . | . | / | . | . | / | / | / | / | / | / | /
CC1(C)Oc2ccccc2OC1(O)c1ccc2ccccc2n1 (stereo unspecified) | / | . | . | . | . | . | / | / | / | / | / | / | 0.064
CC(=O)c1ccc(NC2=C(N3CCOCC3)C(=O)c3ccccc3C2=O)cc1 | . | . | . | . | . | . | / | / | / | / | / | / | /
Cc1ccc(Nc2nc3ccccc3c(=O)s2)cc1C | . | . | . | 17 | . | . | . | 0.031 | 0.043 | 0.026 | 0.039 | 0.028 | /
Cc1cccc(Nc2ncccc2C(=O)O)c1C | / | . | . | . | . | . | / | / | / | / | / | / | .
CCOc1ccc(N(CC(=O)N2CCN(c3ccccc3)CC2)S(=O)(=O)c2c(C)noc2C)cc1 | / | . | . | / | . | . | / | / | / | / | / | / | .
CC(C)C[C@H](NC(=O)c1nc[nH]c1C(=O)NCCCCCNC(=O)OC(C)(C)C)C(=O)OCc1ccccc1 | / | . | / | . | . | . | / | / | / | / | / | / | /
NNC(=O)c1ccc2ccccc2n1 | . | . | . | 25.7 | . | . | . | 0.0556 | 0.0419 | 0.0381 | 0.0468 | 0.023 | /

From PubChem
